In the RNAGym collection of RNA variant scans (doi:10.1002/anie.201605470) one finds self-cleavage data, which are given here for 167 variants.

The chains are these.
B1: Osa-1-4 twister ribozyme (parent)
chain: CCGCCUAACACUGCCAAUGCCGGUCCCAAGCCCGGAUAAAAGUGGAGGGGGCGG

The data set covers variants of B1. The experiment in a line: self-cleavage, relative activity (ratio to wild type); higher = more cleavage; co-transcriptional. The procedure, abridged: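 Values are relative activity: the fraction cleaved, normalised to wild type. A doped DNA template for a 54-nucleotide twister ribozyme from Oryza sativa had 97 % wild-type base and 1 % of each other base at the 48 positions downstream of the cleavage site. The RNA was transcribed in vitro for 2 h at 37 °C so that it could cleave itself co-transcriptionally, then sequenced deeply, with cleavage status scored from the presence or absence of upstream sequence in reads.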
On to C11G U24G, for which the self-cleavage was 0.04. On to C11G U24C, for which the self-cleavage amounted to 0.04. Take C11U G23A: the self-cleavage worked out at 0.1. As to C11U G23U, the self-cleavage worked out at 0.05.

C11U G23C: the self-cleavage worked out at 0.04. Under C11U G22C stands 0.04.

With C11U G22U, the self-cleavage came out at 0.22. Turning to C11U G22A, the self-cleavage is 0.59. Under U12G U18A stands 0.39.

As to U12G U18G, the self-cleavage is 0.59. Turning to U12G U18C, the self-cleavage was 0.28. Turning to C11U C21A, the self-cleavage was determined as 0.29. As for C11U C21G, the self-cleavage turned out to be 0.11. In the case of C11U C21U it was 0.91. Consider C11U C52G, for which the self-cleavage came to 0.81. Turning to C11U C52U, the self-cleavage was found to be 0.98. In the case of C11U C52A it was 0.83.

As to G13C U12A, the self-cleavage came out at 0.03. As to G13C U12G, the self-cleavage is 0.56. Under G13C U12C stands 0.03; under G13C G53A, 0.02. As for G13C G53C, the self-cleavage is 0.01. As for G13C G53U, the self-cleavage worked out at 0.02.

On to C11U U37A, for which the self-cleavage came to 0.62.

Turning to C11U U37G, the self-cleavage came out at 0.94.

Consider C11U U37C, for which the self-cleavage turned out to be 1.02. In the case of C11U C31G, the self-cleavage worked out at 0.06. Turning to C11U C31U, the self-cleavage amounted to 0.37.

Turning to C11U C31A, the self-cleavage was 0.03. Under C11U G44U stands 0.67; under C11U G44A, 0.8. In the case of C11U G44C it was 0.84. As to C11U U24G, the self-cleavage was determined as 0.06. Under C11U U24A stands 0.06; under C11U U24C, 0.1. In the case of C11U G30A it was 0.04. On to C11U G30C, for which the self-cleavage came out at 0.05. Regarding C11U G30U, the self-cleavage was determined as 0.03. Turning to G13U G23U, the self-cleavage is 0.02. For G13U G23A, the self-cleavage was 0.02. Regarding G13U G23C, the self-cleavage stood at 0. Consider G13A G45C, for which the self-cleavage is 0.02. As to G13A G45A, the self-cleavage was 0.03. Regarding G13A G45U, the self-cleavage is 0.02. Take C11G U18A: the self-cleavage was determined as 0.52. Consider C11G U18C, for which the self-cleavage is 0.24. Under C11G U18G stands 0.54. In the case of C11U C9G, the self-cleavage turned out to be 0.36.

Consider C11U C9U, for which the self-cleavage amounted to 0.65. On to C11U C9A, for which the self-cleavage stood at 0.26.

On to U12C, for which the self-cleavage came to 0.66. For U12A, the self-cleavage amounted to 0.99. U12G: the self-cleavage was 0.55. For the variant C11U G47A, the self-cleavage was 0.09. Consider C11U G47U, for which the self-cleavage was 0.07. For C11U G47C, the self-cleavage turned out to be 0.07. Take G13C G48U: the self-cleavage turned out to be 0.01. With G13C G48A, the self-cleavage was determined as 0.01.

G13C G48C: the self-cleavage was determined as 0.02.

On to G13U G22A, for which the self-cleavage is 0.03. Under G13U G22U stands 0.02; under G13U G22C, 0.01.

As to G13C G54A, the self-cleavage stood at 0.03. Take G13C G54U: the self-cleavage is 0.04.

For the variant G13C G54C, the self-cleavage worked out at 0.02. U12G U24A: the self-cleavage worked out at 0.05. U12G U24C: the self-cleavage was 0.04. Consider U12G U24G, for which the self-cleavage was 0.04.

Turning to G13C G50A, the self-cleavage was 0.03.

Consider G13C G50U, for which the self-cleavage was determined as 0.02. Under G13C G50C stands 0.02; under G13A G54A, 0.07; under G13A G54C, 0.06. On to G13A G54U, for which the self-cleavage was determined as 0.2. In the case of G13C U18A, the self-cleavage came out at 0.03. With G13C U18G, the self-cleavage is 0.05.

G13C U18C: the self-cleavage came out at 0.04. For C11G G51C, the self-cleavage was determined as 0.03.

With C11G G51A, the self-cleavage was determined as 0.07. Take C11G G51U: the self-cleavage turned out to be 0.05.

On to G13U G30A, for which the self-cleavage was 0.01. Turning to G13U G30U, the self-cleavage amounted to 0.01. As to G13U G30C, the self-cleavage stood at 0.01.

Consider G13C G34C, for which the self-cleavage stood at 0.02. Regarding G13C G34A, the self-cleavage was found to be 0.04.

With G13C G34U, the self-cleavage worked out at 0.03.

As for U12C U24A, the self-cleavage stood at 0.05. On to U12C U24C, for which the self-cleavage was determined as 0.06. Consider U12C U24G, for which the self-cleavage was 0.03.

Consider C11G U12A, for which the self-cleavage amounted to 0.15. Take C11G U12G: the self-cleavage turned out to be 0.08. In the case of C11G U12C it was 0.08; in that of C11U C26A, 0.05.

On to C11U C26U, for which the self-cleavage came out at 0.6.

As to C11U C26G, the self-cleavage was 0.08. Take C11G G47A: the self-cleavage was 0.04.

Turning to C11G G47U, the self-cleavage stood at 0.04. For the variant C11G G47C, the self-cleavage is 0.04.

Consider G13U G34C, for which the self-cleavage stood at 0.03.

In the case of G13U G34A, the self-cleavage is 0.02. As for G13U G34U, the self-cleavage amounted to 0.03. As for G13C G30A, the self-cleavage was 0.01.

Regarding G13C G30C, the self-cleavage is 0.02. Consider G13C G30U, for which the self-cleavage came to 0.01. As for G13C G49C, the self-cleavage came to 0.01. G13C G49U: the self-cleavage worked out at 0.01. In the case of G13C G49A, the self-cleavage turned out to be 0.01. On to C11U G49U, for which the self-cleavage was determined as 0.09.

Turning to C11U G49C, the self-cleavage turned out to be 0.08. Consider C11U G49A, for which the self-cleavage was found to be 0.09. As for C11U C33A, the self-cleavage turned out to be 0.07.

Take C11U C33G: the self-cleavage turned out to be 0.06. Take C11U C33U: the self-cleavage came out at 0.51. For the variant G13A U24G, the self-cleavage stood at 0.01. Take G13A U24C: the self-cleavage was found to be 0.04.

In the case of G13A U24A, the self-cleavage was determined as 0.05. In the case of G13C G47A, the self-cleavage is 0.02.

Consider G13C G47C, for which the self-cleavage was 0.01.

For G13C G47U, the self-cleavage was found to be 0.02. Regarding G13A G34A, the self-cleavage worked out at 0.09. Take G13A G34U: the self-cleavage came to 0.05. As to G13A G34C, the self-cleavage was determined as 0.05. As for G13C G45A, the self-cleavage is 0.02. Consider G13C G45C, for which the self-cleavage turned out to be 0.01. For the variant G13C G45U, the self-cleavage was found to be 0.01. As for G13A G48A, the self-cleavage stood at 0.03. Regarding G13A G48C, the self-cleavage stood at 0.03. With G13A G48U, the self-cleavage came out at 0.02. Under U12A U24A stands 0.07. Consider U12A U24G, for which the self-cleavage was 0.03. For U12A U24C, the self-cleavage was 0.08. C11U G51C: the self-cleavage was 0.05. Take C11U G51U: the self-cleavage came to 0.12. For the variant C11U G51A, the self-cleavage was determined as 0.34. For the variant C11U G54C, the self-cleavage stood at 0.8. C11U G54A: the self-cleavage stood at 0.78. Consider C11U G54U, for which the self-cleavage turned out to be 0.79. Regarding G13A G50C, the self-cleavage came out at 0.06. With G13A G50A, the self-cleavage was determined as 0.14. Under G13A G50U stands 0.08. Turning to G13C G42A, the self-cleavage was found to be 0.03. Under G13C G42C stands 0.02. On to G13C G42U, for which the self-cleavage worked out at 0.01. As for C11U C27A, the self-cleavage turned out to be 0.14. Regarding C11U C27U, the self-cleavage was 0.12.

Consider C11U C27G, for which the self-cleavage came to 0.06. As for G13C G23C, the self-cleavage worked out at 0.01.

In the case of G13C G23A, the self-cleavage was 0.02. For G13C G23U, the self-cleavage was 0.02.

As to G13A G22A, the self-cleavage is 0.07. In the case of G13A G22C it was 0.03. Regarding G13A G22U, the self-cleavage came out at 0.04. Under C11U U43C stands 0.26. For C11U U43A, the self-cleavage amounted to 0.62. For C11U U43G, the self-cleavage was 0.2.

As for C11G G54U, the self-cleavage was determined as 0.36. As to C11G G54C, the self-cleavage came to 0.32.

Regarding C11G G54A, the self-cleavage came to 0.3.

In the case of G13C G35C, the self-cleavage came to 0.02. For G13C G35U, the self-cleavage came to 0.04. Regarding G13C G35A, the self-cleavage is 0.02. Under C11U C32A stands 0.06; under C11U C32U, 0.07.

Regarding C11U C32G, the self-cleavage came out at 0.08.

With G13C U37C, the self-cleavage amounted to 0.03. With G13C U37G, the self-cleavage worked out at 0.04. Consider G13C U37A, for which the self-cleavage was 0.02.
